Experimental data from ChEMBL document CHEMBL3351634, “Novel sulfonamides bearing pyrrole and pyrrolopyrimidine moieties as carbonic anhydrase inhibitors: Synthesis, cytotoxic activity and molecular modeling” (Eur J Med Chem, 2014).

What was measured:
[1] = system: MCF7; experiment: Cytotoxicity against human MCF7 cells assessed as cell survival at 10 uM after 48 hrs by sulforhodamine-B assay; format: functional; conditions: MCF7, 48 h, read-out: Survival
How it was run: (§1)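 Cells plated at 10⁴ per well and left 24 h to attach, then exposed for 48 h at 37 °C under 5% CO₂, with triplicate wells per concentration. Cells were fixed, washed and stained 30 min with 0.4% (wt/vol) SRB in 1% acetic acid. Unbound dye was removed with four 1% acetic acid washes and bound stain recovered in Tris-EDTA. Colour was read on an ELISA reader and expressed as surviving fraction.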

[2] = system: MCF7; experiment: Cytotoxicity against human MCF7 cells assessed as cell survival at 25 uM after 48 hrs by sulforhodamine-B assay; format: functional; conditions: MCF7, 48 h, read-out: Survival; how it was run: as §1
[3] = system: MCF7; experiment: Cytotoxicity against human MCF7 cells assessed as cell survival at 50 uM after 48 hrs by sulforhodamine-B assay; format: functional; conditions: MCF7, 48 h, read-out: Survival; how it was run: as §1
[4] = system: MCF7; experiment: Cytotoxicity against human MCF7 cells assessed as cell survival at 100 uM after 48 hrs by sulforhodamine-B assay; format: functional; conditions: MCF7, 48 h, read-out: Survival; how it was run: as §1
[5] = system: MCF7; experiment: Cytotoxicity against human MCF7 cells after 48 hrs by sulforhodamine-B assay; conditions: MCF7, 48 h
[6] = target: Carbonic anhydrase 9 (Homo sapiens, UniProt Q16790); experiment: Inhibition of human recombinant carbonic anhydrase 9 preincubated for 15 mins by stopped-flow CO2 hydrase assay
[7] = target: Carbonic anhydrase 1 (Homo sapiens, UniProt P00915); experiment: Inhibition of human recombinant carbonic anhydrase 1 preincubated for 15 mins by stopped-flow CO2 hydrase assay
[8] = target: Carbonic anhydrase 2 (Homo sapiens, UniProt P00918); experiment: Inhibition of human recombinant carbonic anhydrase 2 preincubated for 15 mins by stopped-flow CO2 hydrase assay

Carbonic anhydrase 1, sequence (P00915 whole entry): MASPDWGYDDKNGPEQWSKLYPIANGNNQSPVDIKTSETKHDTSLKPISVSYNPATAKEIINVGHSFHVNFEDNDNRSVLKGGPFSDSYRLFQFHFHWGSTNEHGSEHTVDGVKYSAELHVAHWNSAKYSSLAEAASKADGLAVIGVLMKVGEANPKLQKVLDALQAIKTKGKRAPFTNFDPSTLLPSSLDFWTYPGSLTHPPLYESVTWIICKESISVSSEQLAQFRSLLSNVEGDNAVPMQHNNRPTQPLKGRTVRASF

Row | SMILES | viability at 10 µM [1] | viability at 25 µM [2] | viability at 50 µM [3] | viability at 100 µM [4] | IC50 [5] | Ki [6] | Ki [7] | Ki [8]
1 | N#Cc1c(-c2ccc(Br)cc2)cn(-c2ccc(S(N)(=O)=O)cc2)c1NC(=S)Nc1ccc(Br)cc1 | 29.8% | 28% | 27.7% | 29% | 8.15 µM | – | – | –
2 | N#Cc1c(-c2ccc(Br)cc2)cn(-c2ccc(S(N)(=O)=O)cc2)c1NS(=O)(=O)c1ccccc1 | 27.2% | 29% | 20.2% | 23.2% | 7.01 µM | 0.849 µM | – | –
3 | Cc1ccc(-n2c(=S)[nH]c3c(c(-c4ccc(Br)cc4)cn3-c3ccc(S(N)(=O)=O)cc3)c2=N)cc1 | 25% | 24.2% | 22.9% | 24.5% | 6.46 µM | – | – | –
4 | N#Cc1c(-c2ccc(Br)cc2)cn(-c2ccc(S(N)(=O)=O)cc2)c1NC(=S)Nc1ccc(I)cc1 | 31.2% | 29% | 28.1% | 28.8% | 8.15 µM | 0.46 µM | – | –
5 | C/C(S)=N/c1c(C#N)c(-c2ccc(Br)cc2)cn1-c1ccc(S(N)(=O)=O)cc1 | 33% | 31.2% | 30% | 29.9% | 8.11 µM | 0.006 µM | – | –
6 | N#Cc1c(-c2ccc(Br)cc2)cn(-c2ccc(S(N)(=O)=O)cc2)c1NC(=O)c1ccc(Br)cc1 | 35.8% | 32.7% | 24.9% | 25.4% | 7.56 µM | – | – | –
7 | Cc1nc(S)c2c(-c3ccc(Br)cc3)cn(-c3ccc(S(N)(=O)=O)cc3)c2n1 | 23.6% | 21.8% | 19.8% | 23.1% | 6.74 µM | 0.0054 µM | – | –
8 | NS(=O)(=O)c1ccc(-n2cc(-c3ccc(Br)cc3)c3c(=O)n(C(=O)c4ccccc4)c(-c4ccccc4)nc32)cc1 | 36.6% | 31.8% | 28.4% | 26.8% | 8.11 µM | 0.0065 µM | > 10 µM | –
9 | N#Cc1c(-c2ccc(Br)cc2)cn(-c2ccc(S(N)(=O)=O)cc2)c1NC(=S)Nc1ccc([N+](=O)[O-])cc1 | 28% | 27.6% | 25.5% | 26% | 8.11 µM | 0.0866 µM | – | –
10 | N#Cc1c(-c2ccc(Br)cc2)cn(-c2ccc(S(N)(=O)=O)cc2)c1NC(=S)Nc1ccc(Cl)cc1 | 28.8% | 25.7% | 26% | 29% | 8.12 µM | 0.0903 µM | – | –
11 | CC(=O)CC(=O)Nc1c(C#N)c(-c2ccc(Br)cc2)cn1-c1ccc(S(N)(=O)=O)cc1 | 29% | 28.2% | 28% | 29.1% | 8.11 µM | 0.0055 µM | – | –
12 | NS(=O)(=O)c1ccc(-n2cc(-c3ccc(Br)cc3)c3c(=S)[nH]c(=S)[nH]c32)cc1 | 33.7% | 29.4% | 21.9% | 22.5% | 7.56 µM | 0.0071 µM | – | –
13 | N#Cc1c(-c2ccc(Br)cc2)cn(-c2ccc(S(N)(=O)=O)cc2)c1NC(=S)Nc1ccccc1 | 30.8% | 23.5% | 22.7% | 21.7% | 7.29 µM | 0.0624 µM | – | –
14 | N#Cc1c(-c2ccc(Br)cc2)cn(-c2ccc(S(N)(=O)=O)cc2)c1NC(=S)Nc1ccc(S(N)(=O)=O)cc1 | 31.1% | 29.1% | 25.5% | 27.6% | 8.13 µM | 0.0512 µM | – | –
15 | Nc1nc(=S)[nH]c2c1c(-c1ccc(Br)cc1)cn2-c1ccc(S(N)(=O)=O)cc1 | 23.1% | 25.5% | 19.9% | 25% | 6.46 µM | 0.0429 µM | – | –
16 | NS(=O)(=O)c1ccc(-n2cc(-c3ccc(Br)cc3)c3c(=O)n(C(=O)c4ccc(Cl)cc4)c(-c4ccc(Cl)cc4)nc32)cc1 | 54.9% | 29.3% | 20.1% | 29.5% | 13.1 µM | 0.488 µM | > 10 µM | > 10 µM
17 | COc1ccc(NC(=S)Nc2c(C#N)c(-c3ccc(Br)cc3)cn2-c2ccc(S(N)(=O)=O)cc2)cc1 | 26.2% | 26.3% | 24.9% | 21.7% | 7.01 µM | – | – | –
18 | N#Cc1c(-c2ccc(Br)cc2)cn(-c2ccc(S(N)(=O)=O)cc2)c1N | – | – | – | – | 7.56 µM | – | – | –
19 | Cc1ccc(S(=O)(=O)Nc2c(C#N)c(-c3ccc(Br)cc3)cn2-c2ccc(S(N)(=O)=O)cc2)cc1 | 32.4% | 27.1% | 22.2% | 21.4% | 7.56 µM | 0.171 µM | – | –
20 | Nc1nc(=O)[nH]c2c1c(-c1ccc(Br)cc1)cn2-c1ccc(S(N)(=O)=O)cc1 | 27% | 27.6% | 20.3% | 23.8% | 6.74 µM | 0.0244 µM | – | –
